# Source: ChEMBL document CHEMBL1125226, “Antineoplastic activity of didemnin congeners: nordidemnin and modified chain analogues” (1991)
# Experiments:
# B16 [1] = test: Antitumor activity against B16 melanoma from B6 D2 F1 female mice(T/C) as median survival time of treated mice (T) over that of control mice (C) at a dose of 0.03 mg/kg/day (repeated ip injections, day 1-9); type: functional, Mus musculus; settings: route intraperitoneal
# In short: (§1)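 B16 melanoma homogenate (1 g tumor in 9 mL 0.9% saline), 0.5 mL implanted ip on day 0 in B6D2F1 female mice (C57BL/6 ♀ × DBA/2 ♂). Treatment ip once daily from day 1 to day 9. Toxicity scored as survivors on day 5. Median survival recorded and T/C computed as treated/control median survival, ≥125% significant.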
# B16 [2] = test: Antitumor activity against B16 melanoma from B6 D2 F1 female mice(T/C) was evaluated from the median survival time of treated mice (T) over that of control mice (C) at a dose of 0.03 mg/kg/day; type: functional, Mus musculus
# In short: (§2)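 B6D2F1 female mice (C57BL/6 ♀ × DBA/2 ♂) implanted ip on day 0 with 0.5 mL of B16 tumor suspension (1 g homogenized in 9 mL 0.9% saline). Dosing ip on days 1, 5 and 9. Day-5 survivors give toxicity. Median survival of treated vs control mice gives T/C%, with ≥125% significant.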
# B16 [3] = test: Antitumor activity against B16 melanoma from B6 D2 F1 female mice(T/C) was evaluated from the median survival time of treated mice (T) over that of control mice (C) at a dose of 1 mg/kg/day; type: functional, Mus musculus; in short: as §2
# B16 [4] = test: Antitumor activity against B16 melanoma from B6 D2 F1 female mice evaluated as the number of survivors on day 5 at a dose of 0.06 mg/kg/day; type: functional, Mus musculus; in short: as §2
# B16 [5] = test: Antitumor activity against B16 melanoma from B6 D2 F1 female mice evaluated as the number of survivors on day 5 at a dose of 0.06 mg/kg/day (repeated ip injections, day 1-9); type: functional, Mus musculus; settings: route intraperitoneal; in short: as §1
# B16 [6] = test: Antitumor activity against B16 melanoma from B6 D2 F1 female mice evaluated as the number of survivors on day 5 at a dose of 0.50 mg/kg/day; type: functional, Mus musculus; in short: as §2
# B16 [7] = test: Antitumor activity against B16 melanoma from B6 D2 F1 female mice evaluated as the number of survivors on day 5 at a dose of 0.03 mg/kg/day (repeated ip injections, day 1-9); type: functional, Mus musculus; settings: route intraperitoneal; in short: as §1
# B16 [8] = test: Antitumor activity against B16 melanoma from B6 D2 F1 female mice evaluated as average weight change of animals between day 1 and day 5 after tumor implementation at a dose of 0.50 mg/kg/day; type: functional, Mus musculus
# In short: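 B16 melanoma in B6D2F1 female mice: 0.5 mL of tumor homogenate (1 g in 9 mL 0.9% saline) was given ip on day 0. Ip dosing was on days 1, 5 and 9. The readout was the average body weight change between day 1 and day 5 after tumor implantation.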
# B16 [9] = test: Antitumor activity against B16 melanoma from B6 D2 F1 female mice evaluated as Median survival time of treated mice at a dose of 0.25 mg/kg/day; type: functional, Mus musculus; in short: as §2
# B16 [10] = test: Antitumor activity against B16 melanoma from B6 D2 F1 female mice evaluated as Median survival time of treated mice at a dose of 0.50 mg/kg/day; type: functional, Mus musculus; in short: as §2
# L1210 [11] = test: Antitumor activity against L1210 Lymphoid Leukemia from CDF1 female mice evaluated as the number of survivors on day 5 at a dose of 0.50 mg/kg/day; type: functional, Mus musculus
# In short: (§3)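 L1210 leukemia, 10⁵ cells ip on day 0 into CDF1 female mice (BALB/c ♀ × DBA/2 ♂). Drug in 2% methanol given ip on days 1, 5 and 9, 10 mice per group. Survivors and body weight recorded on days 1 and 5, with toxicity as survivors on day 5. Deaths followed for 30 days. T/C = treated/control median survival time, significant at ≥125%.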
# L1210 [12] = test: Antitumor activity against L1210 Lymphoid Leukemia from CDF1 female mice as average weight change of animals between day 1 and day 5 after tumor implementation at a dose of 0.25 mg/kg/day; type: functional, Mus musculus
# In short: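 CDF1 female mice (BALB/c × DBA/2) received 10⁵ L1210 cells ip on day 0. Drug was dissolved in 2% methanol and given ip on days 1, 5 and 9, to 10 mice per group. Weights were taken on days 1 and 5, and the mean change was reported.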
# L1210 [13] = test: Antitumor activity against L1210 Lymphoid Leukemia from CDF1 female mice (T/C) as median survival time of treated mice (T) over that of control mice (C) at a dose of 0.25 mg/kg/day; type: functional, Mus musculus; in short: as §3
# L1210 [14] = test: Antitumor activity against L1210 Lymphoid Leukemia from CDF1 female mice as Median survival time of treated mice at a dose of 1.0 mg/kg/day; type: functional, Mus musculus; in short: as §3
# L1210 [15] = test: Antitumor activity against L1210 Lymphoid Leukemia from CDF1 female mice evaluated as Median survival time of treated mice at a dose of 0.25 mg/kg/day; type: functional, Mus musculus; in short: as §3
# L1210 [16] = test: In vitro cytostatic activity determined on L1210 leukemia cells at 48 hours.; type: functional; settings: Mus musculus, L1210, 48 h; read-out: ID50 (the source's name)
# In short: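 Log-phase L1210 cells were seeded at 0.8 × 10⁵ cells/mL in RPMI 1640 with 20% heat-inactivated horse serum, 2 mmol/L L-glutamine, streptomycin and penicillin. Drugs in ethanol (0.5% final) were tested at several concentrations.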
# P388 [17] = test: Average weight change of animals between day 1 and day 5 after tumor implementation at a dose of 0.50 mg/kg/day; type: functional, Mus musculus
# In short: (§4)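 P388 leukemia: CDF1 female mice were inoculated ip with 10⁶ cells on day 0. Treatment in 2% methanol was given ip on days 1, 5 and 9, with 10 mice per group and a larger control group. Body weight was recorded on days 1 and 5 post-implant, and the average change was reported.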
# P388 [18] = test: Average weight change of animals between day 1 and day 5 after tumor implementation at a dose of 1 mg/kg/day; type: functional, Mus musculus; in short: as §4
# P388 [19] = test: Antitumor activity was evaluated from the median survival time of treated mice (T) over that of control mice (C) at a dose of 1 mg/kg/day; type: functional, Mus musculus
# P388 [20] = test: Antitumor activity against P388 Leukemia from CDF1 female mice evaluated as the number of survivors on day 5 at a dose of 0.03 mg/kg/day; type: functional, Mus musculus
# In short: (§5)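 CDF1 female mice (BALB/c × DBA/2) inoculated ip with 10⁶ P388 cells on day 0. Drug given ip in 2% methanol on days 1, 5 and 9. Ten mice per dose group, with a larger control group. Body weight and survival were recorded on days 1 and 5, with toxicity taken as survivors on day 5. Mortality was followed for 30 days to give median survival time.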
# P388 [21] = test: Antitumor activity against P388 Leukemia from CDF1 female mice evaluated as Median survival time of treated mice at a dose of 0.25 mg/kg/day; type: functional, Mus musculus; in short: as §5
# P388 [22] = test: Average weight change of animals between day 1 and day 5 after tumor implementation at a dose of 0.12 mg/kg/day; type: functional, Mus musculus; in short: as §4
# P388 [23] = test: Antitumor activity (T/C) was evaluated from the median survival time of treated mice (T) over that of control mice (C) at a dose of 0.03 mg/kg/day; type: functional, Mus musculus
# In short: (§6)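 CDF1 female mice (BALB/c ♀ × DBA/2 ♂) given 10⁶ P388 cells ip on day 0. Drug in 2% methanol given ip on days 1, 5 and 9, 10 mice per group and more controls. Toxicity is survivors on day 5, with weight change between days 1 and 5. Mortality followed 30 days. T/C% is treated over control median survival (NCI method), significant at ≥125%.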
# P388 [24] = test: Antitumor activity (T/C) was evaluated from the median survival time of treated mice (T) over that of control mice (C) at a dose of 0.12 mg/kg/day; type: functional, Mus musculus; in short: as §6
structure (smiles),measurement,setting,value
COc1ccc(C[C@H]2C(=O)O[C@H](C)[C@H](NC(=O)[C@@H](CC(C)C)N(C)C(=O)C3CCCN3C(=O)[C@@H](C)O)C(=O)NC(C(C)C)[C@H](O)CC(=O)O[C@@H](C(C)C)C(=O)[C@H](C)C(=O)N[C@@H](CC(C)C)C(=O)N3CCC[C@H]3C(=O)N2C)cc1 (some centres undefined) [NORDIDEMNIN],T/C,B16 [1],139%
same,T/C,B16 [2],101%
same,T/C,B16 [3],154%
same,Toxicity,B16 [4],1
same,Toxicity,B16 [5],1
same,Toxicity,B16 [6],1
same,Toxicity,B16 [7],0.9
same,Body weight change,B16 [8],-0.9 g
same,"median survival time, days",B16 [9],27
same,"median survival time, days",B16 [10],28
same,Toxicity,L1210 [11],1
same,Body weight change,L1210 [12],0 g
same,T/C,L1210 [13],111%
same,"median survival time, days",L1210 [14],11.2
same,"median survival time, days",L1210 [15],10.1
same,IC50,L1210 [16],1.9 ng/mL
same,Body weight change,P388 [17],-1.2 g
same,Body weight change,P388 [18],-2.3 g
same,T/C,P388 [19],180%
same,Toxicity,P388 [20],1
same,"median survival time, days",P388 [21],15.7
same,Body weight change,P388 [22],-0.7 g
same,T/C,P388 [23],112%
same,T/C,P388 [24],133%
